Source: ChEMBL document CHEMBL1138269, “Antimicrobial lexitropsins containing amide, amidine, and alkene linking groups” (J Med Chem, 2007)
Values after ≈ are worked out from the molar mass of the structure shown.

Legend:
Assay type in all cases: functional
Staphylococcus aureus [1] = test: Antibacterial activity against methicillin-resistant Staphylococcus aureus clinical isolate 2
Outline: (§1)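 Broth microdilution MIC against clinical S. aureus isolates (incl. MRSA), run per NCCLS guidelines in 96-well plates. Test sample dissolved in sterile water to a 200 µg mL-1 working concentration, then doubling dilutions in Mueller-Hinton broth. Incubated at 37 °C, growth read visually plus resazurin indicator. MIC reported in µg/mL.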

Aspergillus niger = test: Antifungal activity against Aspergillus niger IMI 149007
Outline: (§2)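 Antifungal microdilution in Sabouraud broth. Test sample at 200 µg mL-1 working solution in sterile water was serially doubled down successive rows. Incubation was at 25 °C, followed by visual growth check and addition of resazurin indicator. Read-out is MIC in µg mL-1.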

Staphylococcus aureus [2] = test: Antibacterial activity against methicillin-resistant Staphylococcus aureus clinical isolate 5; outline: as §1
Staphylococcus aureus [3] = test: Antibacterial activity against methicillin-sensitive Staphylococcus aureus NCTC 6571; conditions: Staphylococcus aureus, NCTC 6571; read-out: MIC
Outline: (§3)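 Broth microdilution in Mueller-Hinton broth. Samples were dissolved in sterile water to 200 µg mL-1 as the working solution and doubling dilutions were made across rows. Plates were incubated at 37 °C and inspected visually, with resazurin added as growth indicator. MIC reported in µg mL-1.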

Candida albicans = test: Antifungal activity against Candida albicans NCPF 3179; conditions: Candida albicans; read-out: MIC; outline: as §2
Staphylococcus aureus [4] = test: Antibacterial activity against methicillin-resistant Staphylococcus aureus clinical isolate 3; outline: as §1
Staphylococcus aureus [5] = test: Antibacterial activity against methicillin-resistant Staphylococcus aureus clinical isolate 1; outline: as §1
Staphylococcus aureus [6] = test: Antibacterial activity against methicillin-resistant Staphylococcus aureus clinical isolate 4; outline: as §1
[7] = test system: Mycolicibacterium fortuitum; test: Antibacterial activity against Mycobacterium fortuitum NCTC 10394; outline: as §3
Enterococcus faecalis = test: Antibacterial activity against Streptococcus faecalis NCTC 775; conditions: Enterococcus faecalis, NCTC 775; read-out: MIC; outline: as §3

Row | Structure (SMILES) | MIC (Staphylococcus aureus [1]) [µg/mL] | MIC (Aspergillus niger) [µg/mL] | MIC (Staphylococcus aureus [2]) [µg/mL] | MIC (Staphylococcus aureus [3]) [µg/mL] | MIC (Candida albicans) [µg/mL] | MIC (Staphylococcus aureus [4]) [µg/mL] | MIC (Staphylococcus aureus [5]) [µg/mL] | MIC (Staphylococcus aureus [6]) [µg/mL] | MIC [7] [µg/mL] | MIC (Enterococcus faecalis) [µg/mL]
1 | COc1ccc(/C=C/c2ccc3cc(C(=O)Nc4cc(C(=O)Nc5cc(C(=O)NCCN6CCOCC6)n(C)c5)n(C)c4)ccc3n2)cc1 | > 64 | 50 (≈ 75.6 µM) | > 64 | > 50 | > 50 | > 64 | 4 (≈ 6.04 µM) | > 64 | > 50 | 25 (≈ 37.8 µM)
2 | CSc1ccc(/C=C/c2ccc3cc(C(=O)Nc4cc(C(=O)Nc5cc(C(=O)NCCN6CCOCC6)n(C)c5)n(C)c4)ccc3n2)cc1 | > 64 | > 50 | > 64 | > 50 | > 50 | > 64 | 4 (≈ 5.9 µM) | > 64 | > 50 | > 50
3 | CC(C)c1sc(NC(=O)c2cc(NC(=O)c3cc(NC(=O)c4ccc5c(c4)OCO5)cn3C)cn2C)nc1C(=O)NCCCN(C)C | 64 (≈ 96.6 µM) | > 50 | 64 (≈ 96.6 µM) | 13 (≈ 19.6 µM) | > 50 | 64 (≈ 96.6 µM) | 8 (≈ 12.1 µM) | 64 (≈ 96.6 µM) | > 50 | 25 (≈ 37.7 µM)
4 | CC(=N)Nc1cc(C(=O)Nc2cc(C(=O)Nc3cc(C(=O)NCCCN4CCOCC4)n(C)c3)n(C)c2)n(C)c1 | > 64 | > 50 | > 64 | > 50 | > 50 | > 64 | > 64 | > 64 | > 50 | > 50
5 | CN(C)CCCNC(=O)c1cc(NC(=O)c2cc(NC(=O)c3cc(NC(=N)c4ccc5ccccc5n4)cn3C)cn2C)cn1C | > 64 | 50 (≈ 80.3 µM) | > 64 | > 50 | 50 (≈ 80.3 µM) | > 64 | > 64 | > 64 | > 50 | 50 (≈ 80.3 µM)
6 | CC(C)CCc1sc(NC(=O)c2cc(NC(=O)c3cc(/C=C/c4ccc([N+](=O)[O-])cc4)cn3C)cn2C)nc1C(=O)NCCCN(C)C | > 64 | > 50 | > 64 | > 50 | > 50 | > 64 | > 64 | > 64 | > 50 | > 50
7 | Cn1cc(NC(=O)c2cc(NC(=O)c3ccc(/C=C/c4ccncc4)cc3)cn2C)cc1C(=O)NCCN1CCOCC1 | 2 (≈ 3.44 µM) | > 50 | 0.5 (≈ 0.86 µM) | 2 (≈ 3.44 µM) | 50 (≈ 86 µM) | 1 (≈ 1.72 µM) | 0.5 (≈ 0.86 µM) | 1 (≈ 1.72 µM) | > 50 | 25 (≈ 43 µM)
8 | CC(C)CCc1sc(NC(=O)c2cc(NC(=O)c3cc4ccccc4cn3)cn2C)nc1C(=O)NCCCN(C)C | > 64 | > 50 | > 64 | 50 (≈ 86.8 µM) | > 50 | > 64 | > 64 | > 64 | > 50 | 50 (≈ 86.8 µM)
9 | COc1cccc(/C=C/c2ccc(C(=O)Nc3cc(C(=O)Nc4cc(C(=O)NCCCN(C)C)n(C)c4)n(C)c3)cc2)c1 | 6.25 (≈ 10.7 µM) | 50 (≈ 85.8 µM) | 6.25 (≈ 10.7 µM) | 6 (≈ 10.3 µM) | > 50 | 6.25 (≈ 10.7 µM) | 6.25 (≈ 10.7 µM) | 6.25 (≈ 10.7 µM) | > 50 | > 50
10 | COc1cccc(C(=N)Nc2cc(C(=O)Nc3cc(C(=O)Nc4cc(C(=O)NCCCN5CCOCC5)n(C)c4)n(C)c3)n(C)c2)c1 | > 64 | > 50 | > 64 | > 50 | > 50 | > 64 | > 64 | > 64 | > 50 | > 50
11 | CC(C)CCn1cc(NC(=O)c2cc(NC(=O)c3cccc(Cl)c3)cn2C)cc1C(=O)Nc1cc(C(=O)NCCCN(C)C)n(C)c1 | 16 (≈ 24.1 µM) | > 50 | 16 (≈ 24.1 µM) | 13 (≈ 19.6 µM) | > 50 | 16 (≈ 24.1 µM) | 16 (≈ 24.1 µM) | 16 (≈ 24.1 µM) | > 50 | 6 (≈ 9.05 µM)
12 | CSc1ccc(/C=C/c2ccc(C(=O)Nc3cc(C(=O)Nc4cc(C(=O)NCCN5CCOCC5)n(C)c4)n(C)c3)cn2)cc1 | 4 (≈ 6.37 µM) | > 50 | 0.5 (≈ 0.796 µM) | 6 (≈ 9.56 µM) | > 50 | 2 (≈ 3.19 µM) | 0.5 (≈ 0.796 µM) | 1 (≈ 1.59 µM) | > 50 | > 50
